High-throughput results as filed in PubChem.
PLCb3 inh: human PLC-beta3 inhibitors, primary screen, biochemical, fluorescence | 1-phosphatidylinositol 4,5-bisphosphate phosphodiesterase beta-3 (Homo sapiens), Q01970 | inhibition, % at 12.2 µM | 370,000 compounds, 0.18% hits | Purified PLC-beta3, fluorogenic substrate; in the data active = inhibition above about 11%;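 note: 0% = median of compound wells on plate and 100% = full blocker control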
procasp3 activ: activators of human procaspase-3 D3A mutant, primary screen, biochemical, absorbance, PC-3 D3A mutant, single concentration; 330,000 compounds, 0.11% hits; activation, % at 8.5 µM; recombinant procaspase-3 D3A, Ac-DEVD-pNA absorbance 405 nm; AID 463141, 2010;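 active = activation above the mean of all tested compounds plus 3 SD, cut at about 21% in these data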;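 note: 0% = DMSO alone and 100% = DMSO wells spiked with extra 5 µM PC-3 D3A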
Target sequence (P42574 whole entry D9A/D28A/D175A): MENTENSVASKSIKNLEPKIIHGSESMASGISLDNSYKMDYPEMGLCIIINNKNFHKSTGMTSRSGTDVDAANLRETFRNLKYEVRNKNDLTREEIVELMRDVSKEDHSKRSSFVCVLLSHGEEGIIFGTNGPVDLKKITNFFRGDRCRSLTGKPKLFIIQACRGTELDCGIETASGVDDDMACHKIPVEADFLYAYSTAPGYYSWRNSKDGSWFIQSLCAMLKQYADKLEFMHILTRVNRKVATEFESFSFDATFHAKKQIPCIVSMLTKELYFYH
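Test system: Procaspase-3 D3A mutant; medium: Zinc-free HEPES/NaCl buffer with 0.01% Triton X-100 at pH 7.4; reagent: DEVD-pNA substrate; doses: one concentration, 8.5 µM nominal, 0.8% DMSO; times: 1 h preincubation plus 2 h reaction at 25 °C; signal: Epi-absorbance at 405 nm of released p-nitroaniline, 0 and 120 min; replicates: singlicate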
procasp7 counter: procaspase-7 activators, primary screen, counter-screen for procaspase-3 activator project, biochemical, absorbance, HTS, human; Caspase-7 (Homo sapiens), P55210; recombinant procaspase-7, Ac-DEVD-pNA absorbance 405 nm; D23A/D198A/D206A triple mutant, cannot self-cleave; scale: DMSO 0, 5 µM enzyme 100; activation, % at 8.5 µM; 330,000 compounds, 0.093% hits;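 active = percent activation above the screen-wide mean plus 3 SD, cut at about 25% in these data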
Target sequence (P55210 whole entry D23A/D198A/D206A): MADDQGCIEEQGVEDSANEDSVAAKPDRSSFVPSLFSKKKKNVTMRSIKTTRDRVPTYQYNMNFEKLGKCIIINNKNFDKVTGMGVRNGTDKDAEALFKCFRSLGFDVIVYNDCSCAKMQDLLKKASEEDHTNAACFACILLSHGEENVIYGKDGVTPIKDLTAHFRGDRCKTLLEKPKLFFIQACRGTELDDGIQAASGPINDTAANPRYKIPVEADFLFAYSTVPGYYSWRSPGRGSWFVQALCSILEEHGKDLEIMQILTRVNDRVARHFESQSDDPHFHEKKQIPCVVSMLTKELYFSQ
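Replicates: singlicate. Assay system: Procaspase-7 triple mutant (PC-7 D3A). Signal: 405 nm absorbance of p-nitroaniline. Times: 1 h preincubation, 2 h reaction. Buffer or medium: Zinc-free HEPES pH 7.4 with 300 mM NaCl, 0.01% Triton X-100. Also added: DEVD-pNA substrate. Benchmarks: DMSO wells as 0%, DMSO with 5 µM added PC-7 as 100%.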
PLC-gamma1 inh: PLC-gamma1 enzyme inhibitors, primary screen, biochemical, fluorescence, purified enzyme | 1-phosphatidylinositol 4,5-bisphosphate phosphodiesterase gamma-1 (Homo sapiens), P19174 | fluorogenic substrate | inhibition, % at 12.2 µM | 370,000 compounds, 0.84% hits | AID 720700, 2013; in the data active = inhibition above about 9.5%
HGIII-sPLA2 inh: human group III sPLA2 inhibitors, primary screen, biochemical, QFRET, BODIPY PC-A2 liposome substrate; Group 3 secretory phospholipase A2 (Homo sapiens), Q9NZ20; QFRET BODIPY PC-A2 liposome hydrolysis, fluorescence; inhibition, % at 12.2 µM; 370,000 compounds, 0.56% hits; AID 743126, 2013;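 active = inhibition above mean plus 3 SD of compounds lying within the high and low control bounds, cut at about 19% in these data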;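 note: 0% = median of test compound wells and 100% = no enzyme DMSO wells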
PC3 D3A act: procaspase-3 activators, counter-screen for dual procaspase-3/7 activator project, biochemical, absorbance, PC-3 D3A mutant, human; shares compounds with procasp7 counter; recombinant PC-3 D3A, Ac-DEVD-pNA absorbance 405 nm; aspartates 9, 28, 175 changed to alanine; 100% = enzyme control; activation, % at 8.5 µM; 290 tested, under 10 active;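 active = mean percent activation across triplicates above a set limit taken from the earlier primary procaspase-3 screen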;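 note: 0% = DMSO wells and 100% = DMSO wells with 5 µM added PC-3 D3A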
Procasp7 act: activation of procaspase-7 enzyme – biochemical, absorbance, human, dual procaspase-3/-7 activator project, confirmation | shares compounds with procasp7 counter | recombinant procaspase-7, Ac-DEVD-pNA absorbance 405 nm; D23A/D198A/D206A mutant that cannot self-cleave | activation, % at 8.5 µM | 290 tested, under 10 active;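 active = mean activation above a set limit carried over from the earlier primary screen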;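 note: 0% = DMSO only and 100% = DMSO with added 5 µM PC-7 enzyme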
Starred values were filed as active, the others as inactive; i = inactive; . = not tested or not shown. Hits are enriched below; roughly 1.6% of the tested compounds scored in any of these assays.

SMILES	PLCb3 inh	procasp3 activ	procasp7 counter	PLC-gamma1 inh	HGIII-sPLA2 inh	PC3 D3A act	Procasp7 act
O=C(c1cccs1)c1ccc(-c2cccs2)s1	i	27.2*	37.0*	-379.0	-10.9	-30.1	-34.7
CCOC(=O)c1sc2c(c1C)C(c1cccs1)C1=C(CCCC1=O)N2 (stereo unspecified)	i	22.7*	40.0*	i	1.4	-29.0	-35.3
CCOC(=O)c1nc(Nc2cc(Cl)ccc2OC)c2ccccc2n1	-13.0	7.8	25.7*	-8.7	2.8	-24.8	-32.6
COc1ccc(NC2=CC(=O)CC(c3ccccc3)C2)cc1 (stereo unspecified)	-33.1	17.6	25.8*	-26.7	-5.1	0.5	-1.7
S=C(NCCc1ccccc1)N/N=C/c1cccc(Cl)c1Cl	-0.3	-4.5	4.3	-1.7	-0.2	.	.
CC(=O)Nc1cccc(OCCCOc2cccc([N+](=O)[O-])c2)c1	1.7	.	.	0.5	-18.5	.	.
O=C(Nc1ccc(Cc2ccncc2)cc1)C1CCC(N2C(=O)C3C4C=CC(C5CC45)C3C2=O)CC1 (stereo unspecified)	0.9	-6.1	29.8*	2.9	-3.9	2.0	27.1*
CC1(C(=O)NS(=O)(=O)c2ccccc2Cl)CCN1C(=O)Cc1cccc2ccccc12 (stereo unspecified)	-2.0	.	.	7.3	-3.0	.	.
O=c1oc2ccccc2cc1-c1nc2c(s1)CCCC2	i	8.8	96.5*	i	-3.2	-28.7	-36.4
CCOP(=O)(OCC)c1nc(-c2cccc3ccccc23)oc1NCc1ccc(OC)cc1	i	36.1*	60.6*	i	-8.3	-28.8	-35.7
O=C(NC1CCCCC1)C1c2ccccc2OCC(=O)N1C1CC1 (stereo unspecified)	3.9	.	.	-1.9	1.8	.	.
CCN(CC)S(=O)(=O)c1ccc(C(=O)NCCOC(=O)c2ccc(F)cc2F)cc1	-6.5	18.7	-3.6	-2.4	-5.7	.	.
Cc1cc(C)c(S(=O)(=O)c2ccccc2)c(OC(=O)c2c(Cl)cc(Cl)cc2Cl)n1	1.6	-1.1	26.5*	0.2	7.9	1.8	2.7
COc1ccc(-c2nn(Cc3ccccc3)cc2C(=O)N2CCN(c3ncccn3)CC2)cc1	-10.2	-1.6	-3.4	-5.5	-10.4	.	.
CCOc1ccc(-n2c(SCC(=O)Nc3ccc(OC)cc3)nc3c(c2=O)SCC3)cc1	1.4	2.8	67.5*	7.4	6.2	-0.2	0.7
O=S(=O)(c1ccccc1F)N1CCc2ccccc2C1	1.9	-0.2	3.0	3.8	0.3	.	.
OC[C@@H]1[C@@H](c2ccccc2)C(c2ccc(F)cc2)=NN1c1ccccc1	.	16.4	28.7*	.	.	-29.1	-34.6
OC[C@@H]1[C@@H](c2ccccc2)C(c2ccccc2)=NN1c1ccccc1	i	17.4	30.7*	i	-4.7	-30.4	-36.4
O=C(NCC1CCCO1)c1nn2c(c1Cl)NC(c1ccc(F)cc1)CC2C(F)(F)F (stereo unspecified)	-1.5	0.5	6.3	-0.7	-7.7	.	.
COc1ccc(C2C3=C(CC(C)(C)CC3=O)Nc3c2c(=O)[nH]c(=O)n3Cc2ccccc2)cc1OC (stereo unspecified)	-96.9	11.7	25.6*	-66.5	-43.6	-27.1	-33.8
S=C(NCCCc1cnc[nH]1)NCCCN(Cc1ccccc1)c1ccc(Br)cn1	1.3	.	.	3.9	-2.2	.	.
CCCOc1ccc(CSC(=N)N)cc1C(=O)OC	-7.9	-13.3	10.6	-52.6	2.7	.	.
O=S(=O)(Nc1ccc(Br)cc1)N1CCOCC1	-2.2	-2.0	-1.3	3.4	-4.5	.	.
NS(=O)(=O)c1ccc(NC(=O)/C=C/c2cn(-c3ccccc3)nc2-c2cccc(Cl)c2)cc1	-18.9	54.5*	72.3*	-9.8	-9.0	-28.3	-5.6
COc1cc(/C=C/C(=O)Nc2nc3ccc(S(=O)(=O)N(C)C)cc3s2)cc(OC)c1OC	i	-18.3	35.1*	i	-25.1	-29.9	-35.3
SMILES	PLCb3 inh	procasp3 activ	procasp7 counter	PLC-gamma1 inh	HGIII-sPLA2 inh	PC3 D3A act	Procasp7 act
Cc1cc2c(c(=O)n1C)C(Cc1ccccc1)C(C#N)=C(N)O2 (stereo unspecified)	-116.7	38.2*	46.8*	-88.4	-0.8	-27.2	-35.1
COc1ccc(C2C3=C(CC(C)(C)CC3=O)Nc3c2c(=O)[nH]c(=O)n3Cc2ccccc2)cc1 (stereo unspecified)	-197.4	11.5	29.2*	-184.9	-38.5	-29.8	-33.8
COc1ccc2nc(NC(=O)C3COc4ccccc4O3)sc2c1 (stereo unspecified)	-4.4	12.5	1.0	-1.5	-1.4	.	.
Clc1ccccc1NN=Cc1ccccn1	1.1	.	.	-1.4	1.5	.	.
Cc1cc(F)ccc1C(O)c1ncc(-c2ccccc2C(F)(F)F)[nH]1 (stereo unspecified)	-1.6	.	.	-1.6	15.1	.	.
CN(C)C(=O)CSc1nc2ccccc2c(=O)[nH]1	1.7	3.9	9.3	6.0	-0.8	.	.
O=c1[nH]c(N/N=C/c2ccccc2)nc2ccccc12	i	31.6*	37.7*	-454.8	-1.0	-27.5	-28.0
O=c1[nH]c(N/N=C\c2ccc3c(c2)OCO3)nc2ccccc12	-475.1	24.2*	27.5*	-442.5	-0.2	1.3	-3.0
CNC[C@@H]1OCc2ccccc2-c2ccccc2C(=O)N([C@@H](C)CO)C[C@@H]1C	3.9	.	.	3.8	8.2	.	.
O=C(O)CS(=O)CC(=O)NCc1cccc(C(F)(F)F)c1 (stereo unspecified)	-0.4	3.1	3.7	0.4	1.6	.	.
Cc1ccccc1OCC(=O)N=Nc1c(O)n(C)c2ccccc12	-6.9	2.4	4.1	0.2	1.8	.	.
CCOC(=O)C1=C(C)NC(C)=C(C(=O)OCC)C1/C=C/c1ccccc1OC	-97.3	15.3	28.6*	-82.4	-3.0	-27.5	-23.1
